Hits are enriched below; roughly 4.2% of the tested compounds scored in any of these assays.
OX1R antag-1 = antagonists of human orexin 1 receptor (OX1R); Orexin/Hypocretin receptor type 1 (Homo sapiens), O43613; OX1R-expressing cells, FRET antagonist read-out; inhibition, % at 6.6 µM; 330,000 tested, 1.8% active; in the data active = inhibition mostly above about 38%, no sharp cut-off; inactive = mostly below about 40%;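 note: 0% = agonist challenge alone and 100% = reference antagonist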
Target sequence (O43613 whole entry, looked up): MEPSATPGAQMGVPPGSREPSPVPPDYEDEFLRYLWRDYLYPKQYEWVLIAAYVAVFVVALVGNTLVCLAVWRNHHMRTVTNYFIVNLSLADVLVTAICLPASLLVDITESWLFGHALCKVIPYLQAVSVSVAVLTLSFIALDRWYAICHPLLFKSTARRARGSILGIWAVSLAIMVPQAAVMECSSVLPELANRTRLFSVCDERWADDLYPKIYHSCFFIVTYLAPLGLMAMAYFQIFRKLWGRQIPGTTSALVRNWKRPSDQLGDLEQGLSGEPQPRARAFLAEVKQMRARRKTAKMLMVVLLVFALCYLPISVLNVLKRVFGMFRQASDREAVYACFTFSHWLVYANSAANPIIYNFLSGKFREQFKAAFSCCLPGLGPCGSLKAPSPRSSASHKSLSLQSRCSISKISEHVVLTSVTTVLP
OX1R antag-2 = OX1R (HCRTR1) antagonists, primary screen, fluorescence, CHO/OX1R cells, Fluo-8 calcium, orexin A; inhibition, % at 5 µM; Fluo-8 calcium fluorescence; 330,000 tested, 0.43% active;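 active = inhibition above its plate's threshold, mean inhibition of all tested compounds on the plate plus 3 SD, cut at about 37% in these data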;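 note: 0% = orexin A challenge wells and 100% = SB-334867-A antagonist wells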
TAAR1 antagonist = human TAAR1 antagonists, primary screen, Fluo-8 calcium fluorescence, CHO RD-HGA16 cells; Trace amine-associated receptor 1 (Homo sapiens), Q96RJ0; antagonist; inhibition, % at 3 µM; 360,000 tested, 1.5% active; AID 624466, 2012;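 active = inhibition above a per-plate cutoff, the mean inhibition of test compounds on that plate plus 3 SD, cut at about 49% in these data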;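 note: 0% = DMSO plus EC80 beta-PEA response and 100% = DMSO alone without agonist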
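test system = CHO RD-HGA16 cells bearing hTAAR1 | replication = singlicate | controls = DMSO-only wells and EC80 β-PEA-stimulated wells | reagent = EC80 β-phenethylamine stimulus | read-out basis = percent inhibition of PEA-evoked calcium signal, max/basal emission ratio | schedule = seeding 17-24 h prior, 75-min 37 °C, 30-min RT dye loading | signal = kinetic Fluo-8 calcium fluorescence measurement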
TAAR1 ag = human TAAR1 agonists, primary screen, Fluo-8 calcium fluorescence, CHO RD-HGA16 cells. Trace amine-associated receptor 1 (Homo sapiens), Q96RJ0. vehicle wells 0%, saturating PEA agonist 100%. activation, % at 3 µM. 360,000 tested, 0.99% active. AID 624467, 2012;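 active = activation above the mean activation of all test compounds in the run plus 3 SD, cut at about 38% in these data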
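Repeats: no replicates (n 1) | Material: CHO-derived RD-HGA16 cells with stable Gα16 and human TAAR1 | Technique: Kinetic Fluo-8 calcium fluorescence | Schedule: 17-24 h seeding, 75 min 37 °C dye, 30 min RT | Evaluation: % activation from peak over basal fluorescence ratio, DMSO-to-PEA scaled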
GalR3 antagonist = GalR3 antagonists in HEK293 cells, primary screen, cell-based, fluorescence readout; Galanin receptor type 3 (Homo sapiens), O60755; AID 651719, 2012; 360,000 tested, 0.44% active; HEK293 GalR3-CNG cAMP membrane potential fluorescence; galR3 body fused to GalR1 C-terminus; inhibition, % at 3 µM;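 active = inhibition above the screen-wide average plus 3 SD, cut at about 13% in these data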;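 note: forskolin and galanin both at EC90 stimulate the cells; cAMP rise reported by CNG channel membrane potential dye signal; 0% = forskolin plus galanin with DMSO and 100% = forskolin alone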
Target sequence (O60755 1-299 limits assumed): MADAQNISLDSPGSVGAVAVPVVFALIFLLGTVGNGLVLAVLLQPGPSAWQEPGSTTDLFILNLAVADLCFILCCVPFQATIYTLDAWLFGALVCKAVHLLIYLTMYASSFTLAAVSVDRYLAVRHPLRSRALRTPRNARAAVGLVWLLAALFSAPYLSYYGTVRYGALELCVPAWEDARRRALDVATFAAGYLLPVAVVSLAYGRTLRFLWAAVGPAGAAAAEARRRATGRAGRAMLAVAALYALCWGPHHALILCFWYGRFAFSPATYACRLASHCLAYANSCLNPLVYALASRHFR
CHO parental Ca = ATP-evoked calcium signal inhibitors, parental CHO, primary screen, counter-screen for OX1R antagonist project, cell-based, fluorescence, Fluo-8 calcium dye | 330,000 tested, 0.63% active | inhibition, % at 5.6 µM | parental CHO-K1, ATP-induced calcium, Fluo-8 fluorescence;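 active = inhibition above that plate's mean sample inhibition plus 3 SD, cut at about 26% in these data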;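 note: 0% = ATP-challenged DMSO wells and 100% = DMSO wells without ATP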
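Test system: untransfected parental CHO cell line. Compound: one dose, 5.6 µM nominal. Detection: intracellular calcium via Fluo-8 no-wash fluorescent dye. Measure: % inhibition. Benchmarks: ATP-challenged DMSO wells low, unchallenged DMSO wells high.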
* marks the source's active call; other numbers are inactive results; . = no result shown; + = active, no number.

SMILES | OX1R antag-1 | OX1R antag-2 | TAAR1 antagonist | TAAR1 ag | GalR3 antagonist | CHO parental Ca
Cc1cccc(NS(=O)(=O)c2nnc(NC(=O)CC(C)C)s2)c1 | 9 | 12 | -9 | 7 | -8 | 4
COC(=O)[C@H](C)NC(=O)NC1CCCc2ccccc21 (some centres not stated) | 4 | 61* | . | . | . | 36*
O=C(Nc1cccn(Cc2ccc(F)cc2)c1=O)NC1CCCCC1 | 31 | -27 | -8 | 39* | -6 | -21
COc1ccc(CC(=O)N(CC2CCCO2)c2nc3ccccc3s2)cc1 (configuration not stated) | 12 | -13 | -36 | 3 | 9 | -5
COCCCn1c(=NC(C)=O)c(C#N)cc2c(=O)n3cccc(C)c3nc21 | 23 | -4 | -35 | -1 | -3 | -22
COc1ccccc1NC(=O)Nc1nc(CC(=O)NCc2ccc(F)cc2)cs1 | 25 | -25 | 52* | 14 | -4 | -8
C=CCNC(=O)c1oc2ccc(S(=O)(=O)N3CCC4(CC3)OCCO4)cc2c1C | 7 | -19 | -11 | 11 | -8 | -12
O=S(=O)(Cc1ccc(Cl)cc1)Oc1ccc(Cl)cc1 | . | . | 55* | 0 | -9 | .
Cc1ccccc1NC(=O)CSc1nc(-c2ccccc2)cc(=O)[nH]1 | 11 | -12 | -15 | 1 | -7 | -15
CCOC(=O)c1sc(NCCNc2nc(C)c(C(=O)OCC)s2)nc1C | 24 | -23 | . | . | . | -18
CCOc1ccc(NC(=O)CN(C)C(=O)c2cc(-c3cccs3)nn2-c2ccccc2)cc1OCC | 24 | -33 | 27 | 0 | -3 | -27
O=C(Cn1ncc2c1-c1ccccc1OC2)N(Cc1ccco1)C1CCCCC1 | 37* | -10 | -15 | -1 | . | -13
NC(=O)c1ccsc1NC(=O)COC(=O)c1ccc(Cl)c(N)c1 | 28 | -3 | 53* | 14 | -3 | -21
NC(Cc1ccc(Cl)cc1)c1csc(Nc2ccc(S(N)(=O)=O)cc2)n1 (configuration not stated) | . | . | -18 | 8 | 0 | .
Cc1nc(C(=O)Nc2ccc(F)cc2)nn1-c1ccc([N+](=O)[O-])cc1 | 55* | -12 | 11 | 4 | -4 | -8
Cc1cccc(NC(=O)C2CCCN2S(=O)(=O)c2ccc(Cl)cc2)n1 (configuration not stated) | 76* | 22 | -15 | 0 | 2 | -7
Cn1cc([N+](=O)[O-])c(C(=O)Nc2nc(-c3ccc(Cl)cc3)cs2)n1 | 18 | 40* | 67* | 40* | -4 | 56*
Cc1ccc(NC2=C(N3CCCCC3)C(=O)c3ccccc3C2=O)cc1 | 13 | -25 | -2 | 2 | -3 | -14
CC(=O)Nc1ccc(OS(=O)(=O)c2ccccc2C)cc1 | 2 | -21 | 8 | 1 | -5 | -7
Cc1nnc(C)n1/N=C/c1cccs1 | 14 | -10 | 7 | 1 | -2 | -7
O=[N+]([O-])c1ccc(-c2cnc(SCc3ccccc3Cl)[nH]2)cc1 | 56 | 22 | 52* | 1 | -4 | 17
CC(C)N(Cc1nc(-c2ccccc2)no1)S(=O)(=O)c1ccccc1 | 32 | -8 | 10 | -1 | . | 60*
COc1ccc2[nH]c(=O)c(CN(Cc3cccs3)S(=O)(=O)c3cccc4nsnc34)cc2c1 | 13 | -23 | 53* | 21 | -6 | -14
CCCN(Cc1ccccc1)C(=S)Nc1ccc(C(C)=O)cc1 | 35 | -14 | -30 | 1 | 7 | -14
CCOc1ccc(N(CC(=O)Nc2ccccc2C)S(=O)(=O)c2c(C)[nH]c(=O)[nH]c2=O)cc1 | 17 | -14 | -3 | 0 | -2 | -2
SMILES | OX1R antag-1 | OX1R antag-2 | TAAR1 antagonist | TAAR1 ag | GalR3 antagonist | CHO parental Ca
CC(=O)N1c2c(cc(Br)cc2S(=O)(=O)NCc2ccccc2)CC1C (configuration not stated) | 19 | -7 | -7 | 0 | -12 | -10
CN(C)C(=O)COC(=O)/C=C/c1ccccc1[N+](=O)[O-] | 39* | -12 | 0 | 6 | -3 | 3
O=C(Nc1nc2ccc(F)cc2s1)C1CCN(S(=O)(=O)c2cc([N+](=O)[O-])ccc2Cl)CC1 | 33 | 28 | 36 | 4 | 8 | 67*
Cc1noc(C)c1C(=O)OCC(=O)c1ccc[nH]1 | 12 | -16 | 11 | 4 | -1 | -2
CCN(CC)S(=O)(=O)c1ccc(NC(=O)C2c3ccccc3Oc3ccccc32)cc1 | 0 | 10 | 21 | 41* | 5 | 7
CCOC(=O)CCCCCCCCC(=O)Nc1ccc(-n2[nH]c(=O)cc2C)cc1 | . | . | 2 | 44* | -4 | .
O=c1c2ccccc2c(C=Nc2ccc(S(=O)(=O)N3CCCCC3)cc2)c(O)n1-c1ccc(Cl)cn1 | 4 | -20 | -9 | 4 | -2 | -9
CCCC[n+]1ccn(-c2nc3ccccc3nc2[N-]S(=O)(=O)c2ccccc2)c1 | 38 | -17 | 2 | 8 | 0 | -10
O=C(Nc1ccc2c(c1)OCO2)C1CC(c2ccc(Cl)cc2)=NO1 (configuration not stated) | 13 | -5 | 15 | 27 | -1 | -3
COc1cc(/C=N/NC(=O)c2cc3ccccc3[nH]2)ccc1O | 46* | 16 | 19 | 5 | -4 | -7
Cc1nc(SCC(=O)Nc2nc3ccccc3s2)n[nH]1 | 12 | 1 | 1 | 4 | -3 | -2
CCO[C@H]1OC(C(=O)NCc2ccccc2)=C[C@@H](c2cn(C(C)=O)c3ccccc23)[C@@H]1CCCO | 18 | -15 | 18 | 45* | -2 | -4
O=C(Cc1cccs1)NNC(=S)NC(=O)c1ccccc1 | 4 | 14 | -18 | 12 | -2 | 2
CCc1ccc(-c2cc3c(=O)n(CC(=O)NCc4ccccc4F)ncn3n2)cc1 | 7 | -1 | 4 | 5 | -11 | -1
N=c1c(C(=O)NCC2CCCO2)cc2c(=O)n3ccccc3nc2n1Cc1ccccc1 (configuration not stated) | 51* | -3 | -14 | 0 | 1 | -18
CCO[C@@H]1OC(C(=O)N2CCN(Cc3ccc4c(c3)OCO4)CC2)=C[C@H](c2ccc(Br)cc2)[C@H]1CCCO | 17 | -7 | 49* | 12 | -6 | 17
CN1CCN(c2ccc(Nc3ccnc4cc(Cl)ccc34)cc2)CC1 | 32 | -15 | 1 | 20 | -13 | -7
